In ChEMBL document CHEMBL4354797, “Novel Pyrazolo[4,3- d]pyrimidine as Potent and Orally Active Inducible Nitric Oxide Synthase (iNOS) Dimerization Inhibitor with Efficacy in Rheumatoid Arthritis Mouse Model” (J Med Chem, 2019):
The source made the active and inactive calls. The calls are words filed in the database; no cut-off is given here.

Test system: RAW264.7
Assay: Antiinflammatory activity in mouse RAW264.7 cells assessed as inhibition of LPS-induced NO production at 10 uM preincubated for 1 hr followed by LPS addition and measured after 24 hrs by Griess reagent-based assay relative to control
Type: functional
Method in brief: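 RAW 264.7 cells pretreated with compound for 1 h, then LPS 1 µg/mL for 24 h. Single-point inhibition at 10 µM. IC50 by regression of inhibition over several concentrations. At least three independent experiments.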

Row | Structure (SMILES) | inhibition at 10 µM | inhibition
1 | CCCc1nn(C)c2c(Nc3ccc(OC)cc3)nc(/C=C/c3cc(OC)c(OC)c(OC)c3)nc12 | 63.2% | –
2 | CCCc1nn(C)c2c(NCc3ccc(OC)cc3)nc(/C=C/c3cc(OC)c(OC)c(OC)c3)nc12 | 73.1% | –
3 | CCCc1nn(C)c2c(Nc3cccc(C)c3)nc(/C=C/c3cc(OC)c(OC)c(OC)c3)nc12 | 25.8% | –
4 | CCCc1nn(C)c2c(NCCc3ccccc3Cl)nc(/C=C/c3ccco3)nc12 | 70.8% | –
5 | CCCc1nn(C)c2c(NCc3ccc(Br)cc3)nc(/C=C/c3cc(OC)c(OC)c(OC)c3)nc12 | 53.9% | –
6 | CCCc1nn(C)c2c(NCCc3ccccc3F)nc(/C=C/c3cc(OC)c(OC)c(OC)c3)nc12 | 85% | –
7 | CCCc1nn(C)c2c(N3CCCCC3)nc(-c3cc(OC)c(OC)c(OC)c3)nc12 | 7.6% | –
8 | CCCc1nn(C)c2c(N3CCCC3)nc(/C=C/c3ccccc3)nc12 | 6.3% | –
9 | CCCc1nn(C)c2c(NCc3ccccc3Cl)nc(/C=C/c3ccco3)nc12 | 54.8% | –
10 | CCCc1nn(C)c2c(NC(C)CC)nc(/C=C/c3cc(OC)c(OC)c(OC)c3)nc12 (stereo not given) | 75% | –
11 | CCCc1nn(C)c2c(NC(C)C)nc(/C=C/c3ccco3)nc12 | 37.7% | –
12 | CCCc1nn(C)c2c(NCCc3ccccc3)nc(/C=C/c3ccco3)nc12 | 36.4% | –
13 | CCCc1nn(C)c2c(Nc3ccc(C(=O)OC)cc3)nc(-c3cc(OC)c(OC)c(OC)c3)nc12 | 17.3% | –
14 | CCCc1nn(C)c2c(NCc3ccc(Br)cc3)nc(/C=C/c3ccco3)nc12 | 40.6% | –
15 | CCCc1nn(C)c2c(N3CCOCC3)nc(/C=C/c3ccccc3)nc12 | 10.2% | –
16 | CCCc1nn(C)c2c(NCc3ccccc3OC)nc(/C=C/c3ccco3)nc12 | 38.4% | –
17 | CCCc1nn(C)c2c(NCCc3ccc(Cl)cc3)nc(/C=C/c3ccccc3)nc12 | 10.7% | –
18 | CCCc1nn(C)c2c(N(C)C)nc(/C=C/c3cc(OC)c(OC)c(OC)c3)nc12 | 82.1% | –

Row | Structure (SMILES) | inhibition at 10 µM | inhibition
19 | CCCc1nn(C)c2c(NCCc3ccc(OC)cc3)nc(-c3cc(OC)c(OC)c(OC)c3)nc12 | 10.2% | –
20 | CCCc1nn(C)c2c(Nc3cccc(C)c3)nc(/C=C/c3ccccc3)nc12 | 15.3% | –
21 | CCCc1nn(C)c2c(Nc3ccc(C(=O)O)cc3)nc(/C=C/c3cc(OC)c(OC)c(OC)c3)nc12 | 15.3% | –
22 | CCCc1nn(C)c2c(NCCc3ccc(Cl)cc3)nc(-c3cc(OC)c(OC)c(OC)c3)nc12 | 22.2% | –
23 | CCCc1nn(C)c2c(NCCc3ccccc3)nc(/C=C/c3cc(OC)c(OC)c(OC)c3)nc12 | 86.1% | –
24 | CCCc1nn(C)c2c(Nc3cccc(C(F)(F)F)c3)nc(/C=C/c3ccco3)nc12 | 8.9% | –
25 | CCCc1nn(C)c2c(Nc3ccc(Br)cc3)nc(/C=C/c3cc(OC)c(OC)c(OC)c3)nc12 | 33% | –
26 | CCCc1nn(C)c2c(Nc3ccc(C(F)(F)F)cc3)nc(/C=C/c3cc(OC)c(OC)c(OC)c3)nc12 | 37.8% | –
27 | CCCc1nn(C)c2c(NCCc3ccccc3)nc(-c3cc(OC)c(OC)c(OC)c3)nc12 | 20.2% | –
28 | CCCc1nn(C)c2c(NCCc3ccccc3F)nc(/C=C/c3ccccc3)nc12 | 43.9% | –
29 | CCCc1nn(C)c2c(NCCc3cccc(Cl)c3)nc(/C=C/c3cc(OC)c(OC)c(OC)c3)nc12 | 80% | –
30 | CCCc1nn(C)c2c(Nc3ccc(C(=O)N4CCN(CC)CC4)cc3)nc(-c3cc(OC)c(OC)c(OC)c3)nc12 | 27.6% | –
31 | CCCc1nn(C)c2c(NCCc3ccccc3Cl)nc(/C=C/c3cc(OC)c(OC)c(OC)c3)nc12 | 46.9% | –
32 | CCCc1nn(C)c2c(Nc3cccc(C)c3)nc(-c3cc(OC)c(OC)c(OC)c3)nc12 | – | inactive
33 | CCCc1nn(C)c2c(Nc3ccc(C(=O)N4CCN(CC)CC4)cc3)nc(/C=C/c3cc(OC)c(OC)c(OC)c3)nc12 | 15.4% | –
34 | CCCc1nn(C)c2c(N3CCCC3)nc(/C=C/c3cc(OC)c(OC)c(OC)c3)nc12 | 15.5% | –
35 | CCCc1nn(C)c2c(N3CCCCC3)nc(/C=C/c3cc(OC)c(OC)c(OC)c3)nc12 | 16.3% | –
